This is an account of results in ChEMBL document CHEMBL1287697, “Receptor agonists of macrophage migration inhibitory factor” (Bioorg Med Chem Lett, 2010).

Test [1] addresses T1, MIF/CD74 (Macrophage migration inhibitory factor and HLA-DR antigens-associated invariant chain) (Homo sapiens) (UniProt P14174+P04233). The experiment in a line: (§1) Inhibition of human biotinylated MIF/CD74 interaction. The test is classed as protein assay.
Test [2] addresses T2, MIF/CD74 (Macrophage migration inhibitory factor and HLA-DR antigens-associated invariant chain) (Homo sapiens, UniProt P14174+P04233).
T2 sequence (P14174 whole entry): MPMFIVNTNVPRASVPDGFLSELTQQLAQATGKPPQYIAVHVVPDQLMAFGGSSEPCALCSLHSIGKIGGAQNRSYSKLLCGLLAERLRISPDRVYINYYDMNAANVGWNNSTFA
T2 sequence (P04233 whole entry): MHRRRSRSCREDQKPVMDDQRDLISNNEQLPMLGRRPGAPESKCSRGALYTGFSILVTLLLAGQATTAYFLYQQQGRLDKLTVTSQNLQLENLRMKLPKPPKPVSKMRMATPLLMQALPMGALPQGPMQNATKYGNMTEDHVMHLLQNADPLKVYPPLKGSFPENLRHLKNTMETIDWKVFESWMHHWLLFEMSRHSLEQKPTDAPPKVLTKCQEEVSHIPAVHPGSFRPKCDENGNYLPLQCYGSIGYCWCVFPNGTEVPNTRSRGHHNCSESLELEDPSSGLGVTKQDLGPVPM
The description is as §1. The test is classed as protein assay.

The target in test [3] is T1, MIF/CD74 (Macrophage migration inhibitory factor and HLA-DR antigens-associated invariant chain) (Homo sapiens). As to the kind of experiment: Activation of human biotinylated MIF/CD74. The test is classed as protein assay.
The target of test [4] is T3, Macrophage migration inhibitory factor (Homo sapiens) (UniProt P14174).
T3 sequence (whole entry): T2 sequence (P14174 whole entry)
As to the kind of experiment: Induction of MIF-dependent ERK1/2 phosphorylation in human fibroblast after 30 mins by Western blotting. For orientation: In western blotting, separated proteins are transferred to a membrane and probed.

Test [5] addresses T1, MIF/CD74 (Macrophage migration inhibitory factor and HLA-DR antigens-associated invariant chain) (Homo sapiens). The experiment in a line: Binding affinity to human biotinylated MIF/CD74 at 150 nM. The test is classed as protein assay.
The target of test [6] is T3, Macrophage migration inhibitory factor (Homo sapiens). As to the kind of experiment: Agonist activity at human MIF tautomerase using 4-hydroxyphenylpyruvate as substrate at 100 uM. The test is classed as functional.
Test [7] has as its target T4, MIF/CD74 (Macrophage migration inhibitory factor and HLA-DR antigens-associated invariant chain) (Homo sapiens, UniProt P04233+P14174).
T4 sequence (P14174 whole entry): T2 sequence (P14174 whole entry)
T4 sequence (P04233 whole entry): T2 sequence (P04233 whole entry)
Described as §1. Type of test: protein assay.

The target in test [8] is T5, Macrophage migration inhibitory factor (Homo sapiens, UniProt P14174).
T5 sequence (P14174 whole entry): T2 sequence (P14174 whole entry)
The experiment in a line: (§2) Inhibition of human MIF tautomerase activity using 4-hydroxyphenylpyruvate as substrate. The method in brief: (§3)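 Recombinant human MIF tautomerase activity with 4-hydroxyphenylpyruvate as substrate. Compounds were tested between 1 nM and 1 mM. Where inhibition plateaued below 50%, the maximum percent inhibition was reported.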

The target of test [9] is T3, Macrophage migration inhibitory factor (Homo sapiens). The test is described as §2. A digest of the protocol:
as §3

Test [10] addresses T1, MIF/CD74 (Macrophage migration inhibitory factor and HLA-DR antigens-associated invariant chain) (Homo sapiens). The experiment in a line: Binding affinity to human biotinylated MIF/CD74 at 500 nM. The test is classed as protein assay.
Test [11] has the same target. As to the kind of experiment: Binding affinity to human biotinylated MIF/CD74 at 100 nM. The test is classed as protein assay.
Test [12] has as its target T3, Macrophage migration inhibitory factor (Homo sapiens). As to the kind of experiment: Inhibition of MIF-dependent ERK1/2 phosphorylation in human fibroblast after 30 mins by Western blotting. The method in brief: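 MIF-dependent ERK1/2 phosphorylation was measured in human fibroblasts. Phospho-ERK1/2 and total ERK1/2 were detected by western blot. The phospho/total ratio was determined by densitometry across three separate experiments.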

As a reminder, the IC50 is the point on the concentration scale where inhibition reaches its midpoint.

Active and inactive are the calls of the source. The calls are words filed in the database; no cut-off is given here.

As for `Oc1ccc(-c2cn(-c3cccc4ccccc34)nn2)cc1`, in test [1], the Imax turned out to be 23%.

For the compound `Cc1ccccc1Cn1cc(-c2ccc(O)cc2)nn1`, the IC50 entry in [2] was “Not Active”.

As for `Oc1ccc(-n2cc(-c3cncc4ccccc34)nn2)cc1`, the Activity was found to be 39% in test [3] and 100% in [5]. Besides, the result in [4] and in [6] was Active.

The compound `Oc1ccc(-c2cn(Cc3cccnc3)nn2)cc1` returned an Imax in test [1] of 20%.

Take `COc1cccc(Cn2cc(-c3ccc(O)cc3)nn2)c1`: inhibition in test [7] was half-maximal at 50 µM (IC50).

`Oc1ccc(-c2cn(-c3cncc4ccccc34)nn2)cc1` had an Imax in test [1] of 12%.

For `COc1cccc(Cc2cn(-c3ccc(O)cc3)nn2)c1OC`, the concentration for half-maximal inhibition (IC50) result in test [2] is “Not Active”.

`Oc1ccc(Cc2cn(-c3ccc(O)cc3)nn2)cc1`: in test [1], the Imax amounted to 23%. In [8] (read-out: IC50), the IC50 came to 690 µM.

In turn, `Oc1ccc(-c2cn(-c3cccnc3)nn2)cc1` registered an Imax in test [1] of 16%.

The compound `COc1ccc(Cc2cn(-c3ccc(O)cc3)nn2)cc1` came in with an Imax in test [1] of 36%.

As for `O=C(O)c1cccc(Cn2cc(-c3ccc(O)cc3)nn2)c1`, the IC50 entry in test [2] was “Not Active”.

In the case of `COc1ccccc1Cc1cn(-c2ccc(O)cc2)nn1`, the results for the Imax in [1] and in test [9] were 14% and 35%, respectively.

For the compound `Cc1cccc(Cn2cc(-c3ccc(O)cc3)nn2)c1`, the half-inhibitory concentration (IC50) entry in [2] is “Not Active”.

Regarding `Oc1ccc(-n2cc(Cc3ccccc3)nn2)cc1`, in test [7], the IC50 was found to be 3.5 µM.

In [1], `Cc1cccc(Cc2cn(-c3ccc(O)cc3)nn2)c1` returned an Imax of 30%.

For `COC(=O)c1cccc(Cn2cc(-c3ccc(O)cc3)nn2)c1`, the IC50 is 1.2 µM in test [7] and 2.5 µM in [8] (read-out: IC50).

Turning to `COc1ccc(Cn2cc(-c3ccc(O)cc3)nn2)cc1`, the half-maximal inhibitory concentration (IC50) entry in test [2] is listed as “Not Active”.

With `Oc1ccc(-n2cc(Cc3ccccc3O)nn2)cc1`, the Imax in test [1] stood at 9%. Further, the IC50 in [8] (read-out: IC50) was 1000 µM.

As for `Oc1ccc(-n2cc(Cc3cccc(O)c3)nn2)cc1`, the IC50 entry in [2] and in test [8] was “Not Active” throughout.

In the case of `Oc1ccc(-c2cn(Cc3ccccc3)nn2)cc1`, the IC50 result in test [2] was “Not Active”.

For the compound `COc1ccccc1Cn1cc(-c2ccc(O)cc2)nn1`, the Activity in [10] worked out at 40%; in test [3] it was 31%. Also, the outcome in test [4] and in test [6] was Active.

Consider `Oc1ccc(-c2cn(Cc3ccccn3)nn2)cc1`, for which the Imax in test [1] was determined as 30%.

In the case of `COc1cccc(Cc2cn(-c3ccc(O)cc3)nn2)c1`, the Imax in [1] is 8%; in [9], 40%.

For the compound `Oc1ccc(-n2cc(-c3cccnc3)nn2)cc1`, the Activity in test [3] is 23%; in test [11], 100%. Besides, the outcome in [4] and in test [6] was Active.

For the compound `COc1ccc(Cc2cn(-c3ccc(O)cc3)nn2)cc1OC`, in test [1], the Imax came to 22%.

On to `Oc1ccc(-n2cc(-c3cccc4ccccc34)nn2)cc1`, for which the half-maximal inhibitory concentration (IC50) result in test [2] was “Not Active”.

Turning to `COc1cccc(Cn2cc(-c3ccc(O)cc3)nn2)c1OC`, the inhibition result in test [12] was “Active”. Further, the half-maximal inhibitory concentration (IC50) in test [7] came out at 0.9 µM; in test [8] (read-out: IC50), 0.75 µM.
